pIC50: −log10 of the molar value. Activity calls are given as the source filed them.
Experiments:
[1] = Volume of distribution at steady state in rat at 1 mg/kg, iv or 1 mg/kg, po; assay type: ADME, organism-based; conditions: in vivo, read-out: Vdss
Procedure, shortened: (§1)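 Plasma pharmacokinetics used 1 mg/kg in rat and 0.5 mg/kg in dog, given iv and po. The iv formulation was 5% dimethylacetamide/95% (40% SBE-cyclodextrin in water). Oral dosing was a methylcellulose suspension of crystalline material.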

[2] = molecular target: T1, Fatty-acid amide hydrolase 1 (Homo sapiens) (UniProt O00519); conditions: 10 uM
T1 sequence (whole entry): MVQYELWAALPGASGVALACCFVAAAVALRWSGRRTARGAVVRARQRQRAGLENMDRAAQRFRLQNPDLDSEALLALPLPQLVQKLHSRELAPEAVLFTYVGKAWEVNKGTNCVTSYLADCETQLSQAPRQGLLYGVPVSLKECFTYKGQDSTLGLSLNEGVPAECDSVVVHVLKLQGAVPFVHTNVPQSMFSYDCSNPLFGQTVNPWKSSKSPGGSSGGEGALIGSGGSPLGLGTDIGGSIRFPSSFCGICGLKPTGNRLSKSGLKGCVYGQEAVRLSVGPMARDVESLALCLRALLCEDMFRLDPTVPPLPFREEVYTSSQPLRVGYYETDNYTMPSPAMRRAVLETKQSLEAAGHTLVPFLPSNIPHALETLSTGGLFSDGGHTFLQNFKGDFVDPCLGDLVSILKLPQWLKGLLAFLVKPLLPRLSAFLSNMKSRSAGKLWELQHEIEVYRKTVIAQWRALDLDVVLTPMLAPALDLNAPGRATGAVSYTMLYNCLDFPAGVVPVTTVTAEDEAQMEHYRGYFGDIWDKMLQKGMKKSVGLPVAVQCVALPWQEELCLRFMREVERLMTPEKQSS

MDCK [3] = assay: Apparent permeability from basolateral to apical side of MDCK cells; assay type: ADME, cell-based, Canis lupus familiaris; conditions: dog
[4] = Oral bioavailability in rat at 1 mg/kg; assay type: ADME, organism-based; conditions: in vivo; procedure, shortened: as §1
[5] = molecular target: T2, Fatty-acid amide hydrolase 1 (Mus musculus) (UniProt O08914); assay: Inhibition of FAAH in mouse brain membrane proteomes at 100 uM by competitive activity based protein profiling; assay type: cell membranes
T2 sequence (whole entry): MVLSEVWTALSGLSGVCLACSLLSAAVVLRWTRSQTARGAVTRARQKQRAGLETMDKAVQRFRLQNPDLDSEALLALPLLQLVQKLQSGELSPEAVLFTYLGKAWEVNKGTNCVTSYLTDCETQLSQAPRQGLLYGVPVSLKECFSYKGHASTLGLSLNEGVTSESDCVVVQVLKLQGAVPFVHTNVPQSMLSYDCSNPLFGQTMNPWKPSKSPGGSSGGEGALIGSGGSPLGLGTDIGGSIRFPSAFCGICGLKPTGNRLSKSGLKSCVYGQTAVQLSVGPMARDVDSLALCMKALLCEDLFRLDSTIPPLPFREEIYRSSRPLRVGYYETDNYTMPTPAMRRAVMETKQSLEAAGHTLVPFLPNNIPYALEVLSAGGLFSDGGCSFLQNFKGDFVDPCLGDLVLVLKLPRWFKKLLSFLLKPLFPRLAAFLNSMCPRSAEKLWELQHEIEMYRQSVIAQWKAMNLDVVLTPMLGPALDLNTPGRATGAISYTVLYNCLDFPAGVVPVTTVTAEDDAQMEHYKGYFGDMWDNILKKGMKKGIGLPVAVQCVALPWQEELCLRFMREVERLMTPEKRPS
Procedure, shortened: (§2)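 Competitive activity-based protein profiling used human and mouse brain membrane and soluble liver proteomes. Each was treated with compound at 10 or 100 μM or with DMSO, then labelled with FP-rhodamine. Serine hydrolases were resolved on fluorescent gels. Enzymes with reduced labelling intensity in the presence of inhibitor were scored as targets.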

[6] = Cmax in rat at 1 mg/kg, po; assay type: ADME, organism-based; parameters: dose 1 mg/kg, route oral; conditions: in vivo; procedure, shortened: as §1
Hepatocyte [7] = assay: Metabolic stability in human hepatocytes assessed as glutathione conjugate formation; assay type: ADME, cell-based
Procedure, shortened: (§3)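 Reactive metabolite potential was assessed by looking for glutathione conjugates in rat or human hepatocyte incubations.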

MDCK [8] = assay: Apparent permeability from apical to basolateral side of MDCK cells; assay type: ADME, cell-based, Canis lupus familiaris; conditions: dog
Homo sapiens = species on record: Homo sapiens; assay: Inhibition of fluorophosphonate-reactive serine proteases in human liver soluble proteomes at 100 uM by competitive activity based protein profiling; procedure, shortened: as §2
Rattus norvegicus [9] = assay: Antihyperalgesic activity in Sprague-Dawley rat model of complete Freund's adjuvant-induced inflammatory pain model assessed as reduction in mechanical allodynia at 0.1 mg/kg, po measured 4 hrs post dose; assay type: functional, organism-based; parameters: dose 0.1 mg/kg
Procedure, shortened: (§4)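 CFA was injected subcutaneously into the plantar surface of the rat hind paw. Oral dosing at 0.1-10 mg/kg began 5 days post-injection, once mechanical paw withdrawal threshold had fallen. Mechanical allodynia was read as paw withdrawal threshold 4 h after dosing. n=8 rats per group; significance versus vehicle-treated groups at p<0.05.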

Mus musculus = species on record: Mus musculus; assay: Inhibition of fluorophosphonate-reactive serine proteases in mouse liver soluble proteomes at 100 uM by competitive activity based protein profiling; procedure, shortened: as §2
[10] = Clearance in dog at 0.5 mg/kg, iv or 0.5 mg/kg, po; assay type: ADME, organism-based, Canis lupus familiaris; conditions: in vivo; procedure, shortened: as §1
Cytochrome P450 2D6 = Cytochrome P450 2D6 (Homo sapiens, UniProt P10635); assay: Inhibition of CYP2D6; assay type: ADME
Procedure, shortened: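 CYP inhibition was tested in human liver microsomes with relevant probe substrates.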

[11] = Clearance in rat at 1 mg/kg, iv or 1 mg/kg, po; assay type: ADME, organism-based; conditions: in vivo; procedure, shortened: as §1
[12] = Volume of distribution at steady state in dog at 0.5 mg/kg, iv or 0.5 mg/kg, po; assay type: ADME, organism-based, Canis lupus familiaris; conditions: in vivo, read-out: Vdss; procedure, shortened: as §1
[13] = molecular target: T3, Fatty-acid amide hydrolase 1 (Rattus norvegicus, UniProt P97612); assay: Irreversible inhibition of His-tagged rat FAAH N-terminal transmembrane-deleted truncated form expressed in Escherichia coli preincubated for 60 mins before oleamide substrate addition
T3 sequence (P97612 whole entry): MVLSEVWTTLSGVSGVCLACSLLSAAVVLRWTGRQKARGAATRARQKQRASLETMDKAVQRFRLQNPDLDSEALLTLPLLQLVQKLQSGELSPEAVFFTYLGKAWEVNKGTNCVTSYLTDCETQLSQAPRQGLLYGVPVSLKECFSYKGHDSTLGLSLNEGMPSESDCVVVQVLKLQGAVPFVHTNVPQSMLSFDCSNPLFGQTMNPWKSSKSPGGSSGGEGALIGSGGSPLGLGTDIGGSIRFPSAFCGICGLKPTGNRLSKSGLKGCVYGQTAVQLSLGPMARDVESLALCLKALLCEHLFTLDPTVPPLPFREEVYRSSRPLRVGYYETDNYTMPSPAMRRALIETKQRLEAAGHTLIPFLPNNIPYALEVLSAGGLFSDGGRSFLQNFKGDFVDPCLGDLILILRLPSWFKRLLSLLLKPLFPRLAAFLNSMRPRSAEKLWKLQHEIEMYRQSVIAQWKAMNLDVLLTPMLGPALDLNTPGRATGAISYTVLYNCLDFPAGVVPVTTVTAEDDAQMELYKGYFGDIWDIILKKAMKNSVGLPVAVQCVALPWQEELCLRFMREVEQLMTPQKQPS
Procedure, shortened: (§5)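 IC50 was determined after a 60 min preincubation of inhibitor with human or rat FAAH.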

[14] = Half life in dog at 0.5 mg/kg, iv; assay type: ADME, organism-based, Canis lupus familiaris; parameters: dose 0.5 mg/kg, route intravenous; conditions: in vivo; procedure, shortened: as §1
[15] = Tmax in rat at 1 mg/kg, iv or 1 mg/kg, po; assay type: ADME, organism-based; conditions: in vivo; procedure, shortened: as §1
Liver microsomes [16] = assay: Half life in human liver microsomes at 0.8 mg/mL protein concentration; assay type: ADME, Microsome
Procedure, shortened: (§6)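 Human liver microsomes at 0.8 mg/mL protein were used for half-life and microsomal protein binding. These in vitro data were used to predict human blood clearance.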

[17] = Half life in rat at 1 mg/kg, iv; assay type: ADME, organism-based; parameters: dose 1 mg/kg, route intravenous; conditions: in vivo; procedure, shortened: as §1
Hepatocyte [18] = assay: Metabolic stability in rat hepatocytes assessed as glutathione conjugate formation; assay type: ADME, cell-based; procedure, shortened: as §3
[19] = Cmax in dog at 0.5 mg/kg, po; assay type: ADME, organism-based, Canis lupus familiaris; parameters: dose 0.5 mg/kg, route oral; conditions: in vivo; procedure, shortened: as §1
[20] = molecular target: T4, Fatty-acid amide hydrolase 1 (Homo sapiens, UniProt O00519); assay: Inhibition of His-tagged human FAAH N-terminal transmembrane-deleted truncated form expressed in Escherichia coli preincubated for 60 mins before oleamide substrate addition; procedure, shortened: as §5
T4 sequence (O00519 whole entry): T1 sequence (whole entry)

Liver microsomes [21] = assay: Protein binding in human liver microsomes at 0.8 mg/mL protein concentration; assay type: ADME, Microsome; procedure, shortened: as §6
[22] = molecular target: T2, Fatty-acid amide hydrolase 1 (Mus musculus); assay: Inhibition of FAAH in mouse brain membrane proteomes at 10 uM by competitive activity based protein profiling; assay type: cell membranes; procedure, shortened: as §2
Canis familiaris = assay: Oral bioavailability in dog at 0.5 mg/kg, iv; assay type: ADME, organism-based, Canis lupus familiaris; conditions: in vivo; procedure, shortened: as §1
[23] = molecular target: T1, Fatty-acid amide hydrolase 1 (Homo sapiens); conditions: 100 uM
[24] = Tmax in dog at 0.5 mg/kg, iv or 0.5 mg/kg, po; assay type: ADME, organism-based, Canis lupus familiaris; conditions: in vivo; procedure, shortened: as §1
Rattus norvegicus [25] = assay: Antihyperalgesic activity in orally dosed Sprague-Dawley rat model of complete Freund's adjuvant-induced inflammatory pain model assessed as reduction in mechanical allodynia measured 4 hrs post dose; assay type: functional; procedure, shortened: as §4

Chain of Cytochrome P450 2D6 (P10635 whole entry): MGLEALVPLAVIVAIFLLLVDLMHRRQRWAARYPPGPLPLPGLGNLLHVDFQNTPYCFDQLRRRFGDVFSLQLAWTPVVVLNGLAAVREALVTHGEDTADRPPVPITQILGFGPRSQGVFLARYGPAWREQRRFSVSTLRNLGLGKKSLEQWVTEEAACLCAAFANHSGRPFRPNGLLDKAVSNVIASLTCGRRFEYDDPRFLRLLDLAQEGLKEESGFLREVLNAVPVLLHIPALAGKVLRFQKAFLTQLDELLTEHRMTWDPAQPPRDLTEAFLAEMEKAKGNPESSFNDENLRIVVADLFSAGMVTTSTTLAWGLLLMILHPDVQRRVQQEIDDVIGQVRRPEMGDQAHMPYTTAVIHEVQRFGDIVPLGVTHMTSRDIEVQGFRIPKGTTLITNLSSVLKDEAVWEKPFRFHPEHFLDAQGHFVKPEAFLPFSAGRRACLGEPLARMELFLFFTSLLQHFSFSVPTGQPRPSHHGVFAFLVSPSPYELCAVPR

With `O=C(Nc1cccnn1)N1CCC(=Cc2cccc(Oc3ccc(C(F)(F)F)cn3)c2)CC1` the Vd [1] was 3.2 L/kg, the inhibition [2] was “Active” and the permeability (MDCK [3]) was 20.2 ×10⁻⁶ cm/s. The bioavailability [4] was 88%, the inhibition [5] was “Active” and the Cmax [6] was 256 ng/mL. For the same molecule, the Stability (Hepatocyte [7]) was “Stable”, the permeability (MDCK [8]) was 15.2 ×10⁻⁶ cm/s and the inhibition (Homo sapiens) was “inactive”. The inhibition (Rattus norvegicus [9]) was “Active”, the inhibition (Mus musculus) was “inactive” and the clearance [10] was 1.3 mL/min/kg. It also gave a pIC50 (Cytochrome P450 2D6) of 4.84, a clearance [11] of 3 mL/min/kg and a Vd [12] of 2.9 L/kg. It also gave a pIC50 [13] of 8.13, a half-life [14] of 35.2 h and a Tmax [15] of 4 h. For the same molecule, the t1/2 (Liver microsomes [16]) was 1.75 h, the half-life [17] was 14.3 h and the Stability (Hepatocyte [18]) was “Stable”. It also gave a Cmax [19] of 240 ng/mL, a pIC50 [20] of 8.14 and a PB (Liver microsomes [21]) of 90%. For the same molecule, the inhibition [22] was “Active”, the F (Canis familiaris) was 58% and the inhibition [23] was “Active”. The Tmax [24] was 1 h and the MED (Rattus norvegicus [25]) was 0.1 mg/kg.
